Laboratory results from ChEMBL document CHEMBL3612020.
Calls of active or inactive are those of the source. The rule behind the calls is not given here.

Key:
D-amino-acid oxidase [1] = molecular target: T1, D-amino-acid oxidase (Homo sapiens, UniProt P14920); test: Inhibition of recombinant human DAAO expressed in HEK cells using D-serine as substrate assessed as formation of alpha-keto acid, ammonia, […] after 20 mins by horseradish peroxidase/o-phenylenediamine-based assay; parameters: species or system HEK293
How it was run: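 Human DAAO from HEK cells: lysate in 50 mM Tris pH 8.5 with 100 µM FAD, sonicated, then ion-exchange purified with a 0–0.5 M NaCl gradient. […] Enzyme set to give 2.0 mOD/min uninhibited. Rate read as absorbance change at 411 nm. Mean ± SD of ≥4 experiments in most cases.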

[2] = Metabolic stability in mouse liver microsomes assessed as compound remaining at 5 uM after 60 mins by LC/MS/MS analysis in presence of UDPGA; format: ADME; settings: 1 h
How it was run: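 Glucuronidation in mouse liver microsomes (0.5 mg/mL): 50 mM Tris-HCl pH 7.5, 8 mM MgCl2, 25 µg/mL alamethicin, pre-incubated at 37 °C. Started with 2 mM UDPGA (final), in duplicate, for 60 min. Quenched with cold acetonitrile plus internal standard; LC/MS/MS read-out, with cofactor-free controls.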

[3] = Clearance in CD1 mouse at 30 mg/kg, iv; format: ADME, organism-based; settings: in vivo
How it was run: (§1)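 Male CD1 mice, n = 3 per time point, dosed iv or po. About 1 mL blood taken by cardiac puncture into heparinized tubes, kept on wet ice, centrifuged 10 min at 800 g, 4 °C. Plasma stored at −80 °C; drug levels measured by HPLC–QTOF-MS.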

Salmonella typhimurium [4] = test: Mutagenicity in Salmonella typhimurium TA100 by Ames test in presence of S9 mixture; format: toxicity, organism-based; settings: salmonella enterica subsp. enterica serovar typhimurium
D-amino-acid oxidase [5] = molecular target: T1, D-amino-acid oxidase; test: Competitive inhibition of recombinant human DAAO expressed in HEK cells by double reciprocal plot analysis in presence of D-serine; parameters: species or system HEK293
How it was run: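 hDAAO was purified from HEK cell lysate by ion-exchange FPLC. […] Activity was read as the rate of absorbance change at 411 nm. The mode of inhibition and Ki came from a double reciprocal plot.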

MAO-A = molecular target: T2, MAO-A (Homo sapiens, UniProt P21397); test: Inhibition of MAO-A (unknown origin) at 10 uM relative to control
T2 sequence (P21397 whole entry): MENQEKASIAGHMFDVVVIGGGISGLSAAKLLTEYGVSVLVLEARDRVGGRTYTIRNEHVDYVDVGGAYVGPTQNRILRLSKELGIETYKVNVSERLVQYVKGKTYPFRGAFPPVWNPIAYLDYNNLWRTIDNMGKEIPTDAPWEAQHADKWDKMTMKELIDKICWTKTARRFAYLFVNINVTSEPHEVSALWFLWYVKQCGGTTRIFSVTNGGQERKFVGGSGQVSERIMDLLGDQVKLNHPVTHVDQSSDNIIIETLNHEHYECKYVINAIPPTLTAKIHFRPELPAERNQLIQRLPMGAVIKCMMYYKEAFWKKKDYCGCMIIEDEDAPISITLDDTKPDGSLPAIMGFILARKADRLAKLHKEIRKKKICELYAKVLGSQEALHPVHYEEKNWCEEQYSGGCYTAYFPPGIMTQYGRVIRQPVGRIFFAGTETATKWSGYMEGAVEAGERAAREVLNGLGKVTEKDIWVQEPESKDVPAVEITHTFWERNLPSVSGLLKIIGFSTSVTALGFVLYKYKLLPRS

[6] = molecular target: T3, Glutamate NMDA receptor; GRIN1/GRIN2A (Homo sapiens) (UniProt Q05586+Q12879); test: Inhibition of NMDA receptor phencyclidine binding site (unknown origin) at 10 uM relative to control; format: protein-complex assay
[7] = AUClast in CD1 mouse at 30 mg/kg, po; format: ADME, organism-based; parameters: dose 30 mg/kg, route oral, time 0 - last; settings: in vivo; how it was run: as §1
Mus musculus [8] = test: Increase in plasma Cmax of D-serine in CD1 mouse at 30 mg/kg, po; format: ADME, organism-based; settings: in vivo
[9] = molecular target: T3, Glutamate NMDA receptor; GRIN1/GRIN2A (Homo sapiens); test: Inhibition of NMDA receptor agonist binding site (unknown origin) at 10 uM relative to control; format: protein-complex assay
[10] = AUClast in CD1 mouse at 30 mg/kg, iv; format: ADME, organism-based; parameters: dose 30 mg/kg, route intravenous, time 0 - last; settings: in vivo; how it was run: as §1
Mus musculus [11] = test: Ratio of drug level in brain to plasma in CD1 mouse at 30 mg/kg, po; format: ADME, organism-based
[12] = Metabolic stability in mouse liver microsomes assessed as compound remaining at 5 uM after 60 mins by LC/MS/MS analysis in presence of NADPH; format: ADME; settings: 1 h
How it was run: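 Mouse liver microsomes (0.5 mg/mL) with 5 µM test compound in 100 mM potassium phosphate pH 7.4 plus NADPH regenerating system (1.3 mM NADPH). Reaction started with microsomes, run in duplicate for 60 min, quenched with cold acetonitrile containing internal standard. Parent quantified by LC/MS/MS; cofactor-free controls included.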

[13] = molecular target: T3, Glutamate NMDA receptor; GRIN1/GRIN2A (Homo sapiens); test: Inhibition of NMDA receptor glycine binding site (unknown origin) at 10 uM relative to control; format: protein-complex assay
[14] = Tmax in CD1 mouse at 30 mg/kg, po; format: ADME, organism-based; settings: in vivo; how it was run: as §1
D-amino-acid oxidase [15] = molecular target: T1, D-amino-acid oxidase; test: Inhibition of recombinant human DAAO expressed in HEK cells in presence of 10 to 100 uM of FAD; format: cell-based; settings: HEK293
How it was run: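 Reactions ran in 50 mM Tris pH 8.5 with 2% DMSO final, for 20 min at room temperature. Absorbance rate was read at 411 nm. IC50 was determined with FAD raised from 10 to 100 µM.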

MAO-B = molecular target: T4, MAO-B (Homo sapiens, UniProt P27338); test: Inhibition of MAO-B (unknown origin) at 10 uM relative to control
T4 sequence (P27338 whole entry): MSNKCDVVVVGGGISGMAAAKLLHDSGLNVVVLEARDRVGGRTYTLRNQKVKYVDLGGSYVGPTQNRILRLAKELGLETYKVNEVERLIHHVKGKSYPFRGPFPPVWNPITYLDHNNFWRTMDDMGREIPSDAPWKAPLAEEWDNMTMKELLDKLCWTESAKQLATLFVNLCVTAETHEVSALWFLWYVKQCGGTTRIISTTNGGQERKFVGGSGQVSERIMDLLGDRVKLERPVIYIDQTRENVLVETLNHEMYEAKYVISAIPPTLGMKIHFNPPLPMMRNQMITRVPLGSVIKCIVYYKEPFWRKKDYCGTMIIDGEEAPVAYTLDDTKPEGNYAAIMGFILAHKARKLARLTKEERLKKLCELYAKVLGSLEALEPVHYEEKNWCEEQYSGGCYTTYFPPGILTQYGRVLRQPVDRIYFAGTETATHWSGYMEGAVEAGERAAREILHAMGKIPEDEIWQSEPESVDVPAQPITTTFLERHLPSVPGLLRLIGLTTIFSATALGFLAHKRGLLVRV

[16] = molecular target: T5, Glycine receptor subunit alpha-1 (Homo sapiens) (UniProt P23415); test: Inhibition of strychnine-sensitive glycine receptor (unknown origin) at 10 uM relative to control
T5 sequence (whole entry): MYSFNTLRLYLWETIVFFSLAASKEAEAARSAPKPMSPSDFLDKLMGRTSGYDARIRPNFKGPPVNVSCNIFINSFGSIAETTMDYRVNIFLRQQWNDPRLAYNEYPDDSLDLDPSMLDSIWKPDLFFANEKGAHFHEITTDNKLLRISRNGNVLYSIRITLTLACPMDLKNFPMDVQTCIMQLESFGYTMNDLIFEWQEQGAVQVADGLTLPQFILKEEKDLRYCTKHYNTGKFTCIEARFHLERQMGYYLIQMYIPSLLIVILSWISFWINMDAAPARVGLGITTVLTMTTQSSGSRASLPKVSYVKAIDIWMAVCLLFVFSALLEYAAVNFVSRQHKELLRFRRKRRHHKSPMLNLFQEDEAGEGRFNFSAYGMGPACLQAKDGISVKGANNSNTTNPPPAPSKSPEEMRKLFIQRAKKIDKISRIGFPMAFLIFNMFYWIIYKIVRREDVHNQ

Salmonella typhimurium [17] = test: Mutagenicity in Salmonella typhimurium TA100 by Ames test in absence of S9 mixture; format: toxicity, organism-based; settings: salmonella enterica subsp. enterica serovar typhimurium
[18] = molecular target: T3, Glutamate NMDA receptor; GRIN1/GRIN2A (Homo sapiens); test: Inhibition of NMDA receptor MK801 binding site (unknown origin) at 10 uM relative to control; format: protein-complex assay
Mus musculus [19] = test: Decrease in plasma clearance of D-serine in CD1 mouse assessed as D-serine AUC (0 to 6 hrs) at 30 mg/kg, po (R[…]microg.hr/ml); format: functional
[20] = Volume of distribution in CD1 mouse at 30 mg/kg, iv; format: ADME, organism-based; settings: in vivo; how it was run: as §1
[21] = molecular target: Voltage-gated inwardly rectifying potassium channel KCNH2 (Homo sapiens, UniProt Q12809); test: Inhibition of human ERG up to 25 uM
[22] = Terminal half life in CD1 mouse at 30 mg/kg, iv; format: ADME, organism-based; settings: in vivo, read-out: beta t1/2 (converted); how it was run: as §1
Mus musculus [23] = test: Oral bioavailability in CD1 mouse at 30 mg/kg; format: ADME, organism-based; settings: in vivo; how it was run: as §1
[24] = Cmax in CD1 mouse at 30 mg/kg, po; format: ADME, organism-based; parameters: dose 30 mg/kg, route oral; settings: in vivo; how it was run: as §1

Sequence of Voltage-gated inwardly rectifying potassium channel KCNH2 (Q12809 whole entry): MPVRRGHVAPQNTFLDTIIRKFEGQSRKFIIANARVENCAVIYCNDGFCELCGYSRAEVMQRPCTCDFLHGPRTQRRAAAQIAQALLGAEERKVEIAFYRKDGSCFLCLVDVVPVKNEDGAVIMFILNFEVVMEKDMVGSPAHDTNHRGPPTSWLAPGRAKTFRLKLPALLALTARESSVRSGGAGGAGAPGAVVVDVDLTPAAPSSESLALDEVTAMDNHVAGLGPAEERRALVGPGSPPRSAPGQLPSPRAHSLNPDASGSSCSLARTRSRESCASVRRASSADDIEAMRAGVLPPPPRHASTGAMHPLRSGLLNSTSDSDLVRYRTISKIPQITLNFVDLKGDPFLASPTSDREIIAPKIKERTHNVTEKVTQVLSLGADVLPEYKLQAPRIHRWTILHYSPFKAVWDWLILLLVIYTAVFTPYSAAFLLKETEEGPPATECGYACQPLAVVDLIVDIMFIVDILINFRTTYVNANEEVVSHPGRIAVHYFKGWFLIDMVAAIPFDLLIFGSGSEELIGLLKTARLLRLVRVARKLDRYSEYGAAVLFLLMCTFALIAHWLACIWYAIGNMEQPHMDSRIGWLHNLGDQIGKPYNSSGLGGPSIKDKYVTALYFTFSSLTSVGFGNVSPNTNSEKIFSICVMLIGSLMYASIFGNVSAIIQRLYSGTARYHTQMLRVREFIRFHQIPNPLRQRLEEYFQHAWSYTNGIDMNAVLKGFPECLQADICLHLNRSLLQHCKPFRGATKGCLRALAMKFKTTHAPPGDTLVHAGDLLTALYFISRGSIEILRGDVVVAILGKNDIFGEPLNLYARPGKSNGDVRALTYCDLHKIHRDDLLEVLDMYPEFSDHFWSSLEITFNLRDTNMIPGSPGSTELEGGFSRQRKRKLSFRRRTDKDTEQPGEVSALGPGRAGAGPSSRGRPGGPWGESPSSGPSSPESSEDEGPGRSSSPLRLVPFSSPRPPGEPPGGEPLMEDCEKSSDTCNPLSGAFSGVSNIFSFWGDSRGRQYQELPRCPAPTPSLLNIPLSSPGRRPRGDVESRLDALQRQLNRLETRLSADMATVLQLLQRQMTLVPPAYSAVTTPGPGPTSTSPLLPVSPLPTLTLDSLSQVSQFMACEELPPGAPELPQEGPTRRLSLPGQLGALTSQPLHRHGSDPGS

## O=c1[nH]c(=O)n(CCc2ccc(Cl)cc2)nc1O
D-amino-acid oxidase [1]
  IC50: 0.04 µM

## O=c1[nH]c(=O)n(Cc2ccccc2)nc1O
D-amino-acid oxidase [1]
  IC50: 5.1 µM

## Cc1ccc(CCn2nc(O)c(=O)[nH]c2=O)cc1
D-amino-acid oxidase [1]
  IC50: 0.09 µM

## O=c1[nH]c(=O)n(CCc2ccc(F)cc2)nc1O
D-amino-acid oxidase [1]
  IC50: 0.05 µM

## COc1ccccc1CCn1nc(O)c(=O)[nH]c1=O
D-amino-acid oxidase [1]
  IC50: 0.27 µM

## Cc1ccccc1CCn1nc(O)c(=O)[nH]c1=O
D-amino-acid oxidase [1]
  IC50: 0.08 µM

## COc1ccc(CCn2nc(O)c(=O)[nH]c2=O)cc1
D-amino-acid oxidase [1]
  IC50: 0.12 µM

## O=c1[nH]c(=O)n(CCc2ccccc2)cc1O
D-amino-acid oxidase [1]
  IC50: 0.08 µM
[2]
  Stability: <= 1%

## O=c1[nH]c(=O)n(CCc2ccccc2O)nc1O
D-amino-acid oxidase [1]
  IC50: 0.09 µM

## O=c1[nH]c(=O)n(CCn2ccc3cccnc32)nc1O
D-amino-acid oxidase [1]
  IC50: 0.31 µM

## O=c1cc(CSc2ccc(Cl)c(Cl)c2)occ1O
[2]
  Stability: 5%

## CC(C)CCn1nc(O)c(=O)[nH]c1=O
D-amino-acid oxidase [1]
  IC50: 0.26 µM

## O=c1[nH]c(=O)n(Cc2cccc3ccccc23)nc1O
[3]
  clearance: 10.2 mL/min/kg
Salmonella typhimurium [4]
  Activity: Non-toxic
D-amino-acid oxidase [5]
  Ki: 0.06 µM
MAO-A
  inhibition at 10 µM: ≤ 5%
[6]
  inhibition: < 5%
[7]
  AUC(0-t): 12900 ng·h/mL
Mus musculus [8]
  Activity: Not Active
[9]
  inhibition: < 5%
[10]
  AUC(0-t): 16300 ng·h/mL
[2]
  Stability: >= 99%
Mus musculus [11]
  BPR: 0.01
[12]
  Stability: >= 99%
[13]
  inhibition: 22%
[14]
  Tmax: 4.8 min
D-amino-acid oxidase [15]
  inhibition: Active
MAO-B
  inhibition at 10 µM: ≤ 5%
[16]
  inhibition: < 5%
Salmonella typhimurium [17]
  Activity: Non-toxic
[18]
  inhibition: < 5%
Mus musculus [19]
  Activity: 96.9 µg·h/mL
[20]
  Vd: 0.8 L/kg
[21]
  inhibition (INH): Not Active
[22]
  half-life: 54 min
Mus musculus [23]
  F: 79%
[24]
  Cmax: 13800 ng/mL

## O=c1[nH]c(=S)n(CCc2ccccc2)nc1O
[2]
  Stability: >= 99%
[12]
  Stability: 87%

## O=c1[nH]c(=O)n(CCc2ccc(-c3ccccc3)cc2)nc1O
D-amino-acid oxidase [1]
  IC50: 0.05 µM

## O=c1[nH]c(=O)n(CCn2cnc3ccccc32)nc1O
D-amino-acid oxidase [1]
  IC50: 0.44 µM

## O=c1[nH]c(=O)n(CCc2cccc(O)c2)nc1O
D-amino-acid oxidase [1]
  IC50: 0.16 µM

## Cn1nc(O)c(=O)[nH]c1=O
D-amino-acid oxidase [1]
  IC50: 2.8 µM
